ChEMBL document CHEMBL1129477, “Structure-activity relationships of the quinolone antibacterials against mycobacteria: effect of structural changes at N-1 and C-7” (J Med Chem, 1996)
Converted amounts (≈) assume the structure as drawn.

Test system: Escherichia coli
Assay: Anti-bacterial activity was tested against Gram-negative EC-1 bacterium
Assay type: functional
Method in brief: (§1)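 Standard microtitration MIC determination (µg/mL) against four representative Gram-negative and Gram-positive bacterial strains.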

Row | MIC [µg/mL] | Structure (SMILES)
1 | 0.2 (≈ 0.479 µM) | CN1CCN(c2cc3c(cc2F)c(=O)c(C(=O)O)cn3-c2ccc(F)cc2F)CC1
2 | 0.1 (≈ 0.268 µM) | CCNCC1CCN(c2cc3c(cc2F)c(=O)c(C(=O)O)cn3C2CC2)C1 (centres undefined)
3 | 0.05 (≈ 0.139 µM) | CC1CN(c2cc3c(cc2F)c(=O)c(C(=O)O)cn3C2CC2)CC(C)N1 (centres undefined)
4 | 0.4 (≈ 1.15 µM) | CCn1cc(C(=O)O)c(=O)c2cc(F)c(N3CC(C)NC(C)C3)cc21 (centres undefined)
5 | 3.1 (≈ 8.58 µM) | CNCC1CCN(c2cc3c(cc2F)c(=O)c(C(=O)O)cn3C(C)C)C1 (centres undefined)
6 | 0.1 (≈ 0.278 µM) | CCC1CN(c2cc3c(cc2F)c(=O)c(C(=O)O)cn3C2CC2)CCN1 (centres undefined)
7 | 0.2 (≈ 0.6 µM) | CCn1cc(C(=O)O)c(=O)c2cc(F)c(N3CCNC(C)C3)cc21 (centres undefined)
8 | 0.4 (≈ 1.11 µM) | CC1CN(c2cc3c(cc2F)c(=O)c(C(=O)O)cn3C2CCC2)CCN1 (centres undefined)

Row | Structure (SMILES) | MIC [µg/mL]
9 | O=C(O)c1cn(C2CCC2)c2cc(N3CCNCC3)c(F)cc2c1=O | 0.4 (≈ 1.16 µM)

Test system: Mycolicibacterium fortuitum
Assay: Anti-bacterial activity tested against Mycobacterium fortuitum (ATCG 6841)
Assay type: functional

Row | MIC [µg/mL] | Structure (SMILES)
10 | 0.25 (≈ 0.599 µM) | CN1CCN(c2cc3c(cc2F)c(=O)c(C(=O)O)cn3-c2ccc(F)cc2F)CC1
11 | 0.5 (≈ 1.34 µM) | CCNCC1CCN(c2cc3c(cc2F)c(=O)c(C(=O)O)cn3C2CC2)C1 (centres undefined)
12 | 0.06 (≈ 0.167 µM) | CC1CN(c2cc3c(cc2F)c(=O)c(C(=O)O)cn3C2CC2)CC(C)N1 (centres undefined)
13 | 0.13 (≈ 0.374 µM) | CCn1cc(C(=O)O)c(=O)c2cc(F)c(N3CC(C)NC(C)C3)cc21 (centres undefined)
14 | 2 (≈ 5.53 µM) | CNCC1CCN(c2cc3c(cc2F)c(=O)c(C(=O)O)cn3C(C)C)C1 (centres undefined)
15 | 0.13 (≈ 0.362 µM) | CCC1CN(c2cc3c(cc2F)c(=O)c(C(=O)O)cn3C2CC2)CCN1 (centres undefined)
16 | 1 (≈ 3 µM) | CCn1cc(C(=O)O)c(=O)c2cc(F)c(N3CCNC(C)C3)cc21 (centres undefined)
17 | 0.25 (≈ 0.696 µM) | CC1CN(c2cc3c(cc2F)c(=O)c(C(=O)O)cn3C2CCC2)CCN1 (centres undefined)

Row | Structure (SMILES) | MIC [µg/mL]
18 | O=C(O)c1cn(C2CCC2)c2cc(N3CCNCC3)c(F)cc2c1=O | 0.5 (≈ 1.45 µM)

Test system: Mycolicibacterium smegmatis
Assay: Anti-bacterial activity tested against Mycobacterium smegmatis (ATCG 19420)
Assay type: functional

Row | MIC [µg/mL] | Structure (SMILES)
19 | 0.5 (≈ 1.2 µM) | CN1CCN(c2cc3c(cc2F)c(=O)c(C(=O)O)cn3-c2ccc(F)cc2F)CC1
20 | 0.5 (≈ 1.34 µM) | CCNCC1CCN(c2cc3c(cc2F)c(=O)c(C(=O)O)cn3C2CC2)C1 (centres undefined)
21 | 0.13 (≈ 0.362 µM) | CC1CN(c2cc3c(cc2F)c(=O)c(C(=O)O)cn3C2CC2)CC(C)N1 (centres undefined)
22 | 1 (≈ 2.88 µM) | CCn1cc(C(=O)O)c(=O)c2cc(F)c(N3CC(C)NC(C)C3)cc21 (centres undefined)
23 | 8 (≈ 22.1 µM) | CNCC1CCN(c2cc3c(cc2F)c(=O)c(C(=O)O)cn3C(C)C)C1 (centres undefined)
24 | 0.25 (≈ 0.696 µM) | CCC1CN(c2cc3c(cc2F)c(=O)c(C(=O)O)cn3C2CC2)CCN1 (centres undefined)
25 | 2 (≈ 6 µM) | CCn1cc(C(=O)O)c(=O)c2cc(F)c(N3CCNC(C)C3)cc21 (centres undefined)
26 | 1 (≈ 2.78 µM) | CC1CN(c2cc3c(cc2F)c(=O)c(C(=O)O)cn3C2CCC2)CCN1 (centres undefined)

Row | Structure (SMILES) | MIC [µg/mL]
27 | O=C(O)c1cn(C2CCC2)c2cc(N3CCNCC3)c(F)cc2c1=O | 2 (≈ 5.79 µM)

Test system: Pseudomonas aeruginosa
Assay: Anti-bacterial activity tested against Gram-negative PA-7 bacterium
Assay type: functional
Method in brief: as §1

Row | MIC [µg/mL] | Structure (SMILES)
28 | 0.8 (≈ 1.92 µM) | CN1CCN(c2cc3c(cc2F)c(=O)c(C(=O)O)cn3-c2ccc(F)cc2F)CC1
29 | 1.6 (≈ 4.28 µM) | CCNCC1CCN(c2cc3c(cc2F)c(=O)c(C(=O)O)cn3C2CC2)C1 (centres undefined)
30 | 0.8 (≈ 2.23 µM) | CC1CN(c2cc3c(cc2F)c(=O)c(C(=O)O)cn3C2CC2)CC(C)N1 (centres undefined)
31 | 3.1 (≈ 8.92 µM) | CCn1cc(C(=O)O)c(=O)c2cc(F)c(N3CC(C)NC(C)C3)cc21 (centres undefined)
32 | > 3.1 | CNCC1CCN(c2cc3c(cc2F)c(=O)c(C(=O)O)cn3C(C)C)C1 (centres undefined)
33 | 0.8 (≈ 2.23 µM) | CCC1CN(c2cc3c(cc2F)c(=O)c(C(=O)O)cn3C2CC2)CCN1 (centres undefined)
34 | > 3.1 | CCn1cc(C(=O)O)c(=O)c2cc(F)c(N3CCNC(C)C3)cc21 (centres undefined)
35 | 1.6 (≈ 4.45 µM) | CC1CN(c2cc3c(cc2F)c(=O)c(C(=O)O)cn3C2CCC2)CCN1 (centres undefined)

Row | Structure (SMILES) | MIC [µg/mL]
36 | O=C(O)c1cn(C2CCC2)c2cc(N3CCNCC3)c(F)cc2c1=O | 1.6 (≈ 4.63 µM)

Test system: Staphylococcus aureus
Assay: Anti-bacterial activity was tested against Gram-positive SA-13 bacterium
Assay type: functional
Method in brief: as §1

Row | MIC [µg/mL] | Structure (SMILES)
37 | 0.2 (≈ 0.479 µM) | CN1CCN(c2cc3c(cc2F)c(=O)c(C(=O)O)cn3-c2ccc(F)cc2F)CC1
38 | 0.8 (≈ 2.14 µM) | CCNCC1CCN(c2cc3c(cc2F)c(=O)c(C(=O)O)cn3C2CC2)C1 (centres undefined)
39 | 0.4 (≈ 1.11 µM) | CC1CN(c2cc3c(cc2F)c(=O)c(C(=O)O)cn3C2CC2)CC(C)N1 (centres undefined)
40 | 0.8 (≈ 2.3 µM) | CCn1cc(C(=O)O)c(=O)c2cc(F)c(N3CC(C)NC(C)C3)cc21 (centres undefined)
41 | 3.1 (≈ 8.58 µM) | CNCC1CCN(c2cc3c(cc2F)c(=O)c(C(=O)O)cn3C(C)C)C1 (centres undefined)
42 | 0.8 (≈ 2.23 µM) | CCC1CN(c2cc3c(cc2F)c(=O)c(C(=O)O)cn3C2CC2)CCN1 (centres undefined)
43 | 3.1 (≈ 9.3 µM) | CCn1cc(C(=O)O)c(=O)c2cc(F)c(N3CCNC(C)C3)cc21 (centres undefined)
44 | 3.1 (≈ 8.63 µM) | CC1CN(c2cc3c(cc2F)c(=O)c(C(=O)O)cn3C2CCC2)CCN1 (centres undefined)

Row | Structure (SMILES) | MIC [µg/mL]
45 | O=C(O)c1cn(C2CCC2)c2cc(N3CCNCC3)c(F)cc2c1=O | 3.1 (≈ 8.98 µM)

Test system: Streptococcus pyogenes
Assay: Anti-bacterial activity tested against Gram-positive SP1-1 bacterium
Assay type: functional
Method in brief: as §1

Row | MIC [µg/mL] | Structure (SMILES)
46 | 1.6 (≈ 3.83 µM) | CN1CCN(c2cc3c(cc2F)c(=O)c(C(=O)O)cn3-c2ccc(F)cc2F)CC1
47 | 0.8 (≈ 2.14 µM) | CCNCC1CCN(c2cc3c(cc2F)c(=O)c(C(=O)O)cn3C2CC2)C1 (centres undefined)
48 | > 3.1 | CC1CN(c2cc3c(cc2F)c(=O)c(C(=O)O)cn3C2CC2)CC(C)N1 (centres undefined)
49 | > 3.1 | CCn1cc(C(=O)O)c(=O)c2cc(F)c(N3CC(C)NC(C)C3)cc21 (centres undefined)
50 | 3.1 (≈ 8.58 µM) | CNCC1CCN(c2cc3c(cc2F)c(=O)c(C(=O)O)cn3C(C)C)C1 (centres undefined)
51 | 0.8 (≈ 2.23 µM) | CCC1CN(c2cc3c(cc2F)c(=O)c(C(=O)O)cn3C2CC2)CCN1 (centres undefined)
52 | > 3.1 | CCn1cc(C(=O)O)c(=O)c2cc(F)c(N3CCNC(C)C3)cc21 (centres undefined)
53 | > 3.1 | CC1CN(c2cc3c(cc2F)c(=O)c(C(=O)O)cn3C2CCC2)CCN1 (centres undefined)

Row | Structure (SMILES) | MIC [µg/mL]
54 | O=C(O)c1cn(C2CCC2)c2cc(N3CCNCC3)c(F)cc2c1=O | > 3.1
